Assay outcomes: PubChem BioAssay, Broad Institute
INS-1E GSIS act: GLuc luminescence reporter in INS-1E cells, primary screen for activators of glucose-dependent secretion of insulin. INS-1E GLuc reporter insulin secretion, 2-3 h. activation, % at 16.6 µM. 370,000 compounds, 0.61% hits. AID 743287, 2014;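 active = lowest replicate activation of at least 40%, so every replicate reaches that level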;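 also: 0% = median of neutral control wells and 100% = median of IBMX positive control wells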
Cneo AK release: Cryptococcus neoformans cell lysis inducers, primary screen, AK release luminescence, single concentration | 360,000 compounds, 0.2% hits | lysis activity, % at 15 µM | AID 651654, 2012 | C. neoformans lysis, adenylate kinase release luminescence, 4 h; normalised: neutral wells 0, clomiphene wells 100;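 active = mean lysis activity across replicates of at least 80%, whatever share of replicates individually reach that level; inactive = mean lysis activity below 80%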
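Assay system: C. neoformans cells. Amount: yeast cell density of 5 × 10^6 cells/mL. Technique: AK luminescence. Buffer or medium: YPD. Times: static 4 h at 37 °C with compound, 1 h detection. Dosing: single-point compound dose. Read-out: lysis from increased AK signal.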
dFosB activator: activators of delta FosB homodimer, primary screen, biochemical, fluorescence polarization, TAMRA-CDK5 oligo, single point. purified delta FosB; percent of positive-control signal above neutral wells. activation, % at 25 µM. 340,000 compounds, 0.99% hits. AID 493131, 2011;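 active = mean activation above about 17%, with every replicate also reaching it, limit read from the data, passing the limit was not always enough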
Env fusion inh: inhibitors of HIV-1 Env-driven cell-cell fusion, primary screen, HeLa-JRFL effector, CEM21 target cells, luciferase; 360,000 compounds, 1.1% hits; AID 651610, 2012; inhibition, % at 12.3 µM;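 active = mean replicate inhibition score of at least 50 and every replicate individually at or above 50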;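 also: 0% = plate neutral controls and 100% = maraviroc near 300 nM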
PAX8 reporter: inhibitors of PAX8-driven TPO luciferase reporter, primary screen, RMG-I cells, single concentration; SteadyGlo, 24 h; inhibition, % at 12.6 µM; 360,000 compounds, 1.2% hits; AID 652154, 2013;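 active = mean replicate inhibition at least 60% with every replicate also reaching 60%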;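 also: luciferase light reporting Pax8 driven TPO promoter activity; plate controls were median of neutral control wells for no effect and mitoxantrone controls for full effect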
CDK5 p35 inh: inhibitors of human CDK5/p35 kinase, primary screen, biochemical, single concentration. Cyclin-dependent kinase 5 (Homo sapiens) + Cyclin-dependent kinase 5 activator 1 (Homo …. Recombinant CDK5/p35, ADP-Glo luminescence, 60 min. inhibition, % at 10 µM. 330,000 compounds, 0.01% hits;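 active = highest replicate inhibition of at least 50% and at least 75% of replicates reaching 50%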;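 also: plate controls were DMSO neutral control for no effect and GW8510 at 10 µM for full effect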
Numbers without * were called inactive; . = not tested or not shown; ! = repeats disagree; [ ] = remark or other dose. Shown are actives, neighbours in structure and some others; about 2.9% of the full set was active somewhere.

SMILES | INS-1E GSIS act | Cneo AK release | dFosB activator | Env fusion inh | PAX8 reporter | CDK5 p35 inh
O=C(COc1ccccc1Cl)NCCC1=CCCCC1 | -16 | -1 | -12 | 10 | 11 | 1
CCCNC(=O)N1[C@H](C#N)[C@H](c2ccccc2-c2ccc(OC)cc2)[C@@H]1CO | -6 | . | . | . | 3 | .
CC(=NNC(N)=S)c1ccc2cc3c(cc2c1)OCO3 | 18 | 13 | . | 1 | -148 | .
O=C(CCN1CCCCC1)N[C@@H]1CC[C@H](CCNS(=O)(=O)c2ccccc2)O[C@@H]1CO | 13 | 19 | . | -7[16.7 µM] | -7 | .
C[C@H]1CN([C@@H](C)CO)C(=O)c2cc(-c3ccccc3F)cnc2O[C@@H]1CN(C)Cc1ccccc1F | -7 | -2 | . | -8[16.7 µM] | 11 | .
CN(C)C(=O)C[C@@H]1CC[C@H]2[C@H](COc3ccc(NC(=O)C4CCC4)cc3C(=O)N2C)O1 | 9 | . | . | . | . | .
Cc1c(C(=O)OCC(C)C)[nH]c2c1C(=O)CC(c1ccco1)C2 (stereo not given) | -4 | -2 | 7 | -74 | 68* | -5
Cc1[nH]nc2ncc(C(=O)c3ccccc3O)cc12 | . | -1 | -20 | 64* | -13 | 14
Cc1cc(C(=O)CN2C(=O)C(=O)N(C3CCCC3)C2=O)c(C)n1CCc1ccccc1 | -9 | 0 | -1 | 35 | 7 | 2
Nc1ccc2c(c1)Cc1cc(N)c(Cl)cc1-2 | . | -4 | -5 | -8 | -97 | 6
CC(C)NC(=O)C1CCCN(c2nnc(-n3cccc3)s2)C1 (stereo not given) | -2 | 3 | -4 | -34 | -13 | -1
N#Cc1cccc(-c2ccc(C3[C@@H]4CN(C(=O)c5ccccn5)C[C@H]3N4)cc2)c1 (stereo not given in full) | -4 | . | . | . | 64*! | .
O=C(c1ccccc1)c1ccc(OCC(O)CN2CCCCC2)cc1 (stereo not given) | . | -1 | -17 | -7 | . | -1
CC1(C)Cc2ccccc2C(/C(=N\Nc2cccc(Cl)c2)C(N)=O)=N1 | -32 | . | -18 | 82* | 30 | 2
Cc1ccccc1NC1=C/C(=N\S(=O)(=O)c2cccs2)c2ccccc2C1=O | . | 0 | -6 | 121* | 110* | 2
COc1ccccc1N1CCN(Cc2cc(Br)c(O)c3ncccc23)CC1 | . | -9 | -5 | -6 | 100* | 0
COc1ccc(N(C(=O)CCl)C(C(=O)NCCc2ccccc2)c2cccs2)cc1Cl (stereo not given) | 25 | . | -14 | 42 | 104* | 0
CCn1cc(S(=O)(=O)NCCc2ccc(OC)c(OC)c2)cn1 | 48* | 0 | -3 | -22 | -20 | -2
COc1ccc(/C=C2\SC(=O)N(CCCC(=O)Nc3cc(Cl)ccc3C(=O)O)C2=O)cc1 | 12 | . | -4 | 61* | 53 | 2
C[C@@H]1CN([C@@H](C)CO)C(=O)Cc2cc(NS(=O)(=O)c3ccc(Cl)cc3)ccc2O[C@H]1CN(C)Cc1ccc(-c2ccccc2)cc1 | 6 | . | . | 23[16.7 µM] | 69* | .
Cc1cc(NS(=O)(=O)c2ccc(NC(=O)C(C)Oc3ccc(Cl)cc3)cc2)no1 (stereo not given) | 5 | . | 3 | -41 | . | 0
COc1ccc2c3c([nH]c2c1)[C@H](CO)N(C(=O)NC(C)C)CC31CN(C(=O)NC(C)C)C1 | 11 | . | . | -21[16.7 µM] | . | .
